Published values gathered from unrelated publications.
Each line is one published result; the experiments were not run side by side.
Cell line: HepG2
Observed: cell growth or viability

COc1ccc(/C=C2\SC(=S)N(CC(=O)Nc3ccccc3)C2=O)cc1
inhibition (MTT; 10 µM): 13.6%

COc1ccc(NC(=O)c2c(Nc3ccccc3)sc(C(=O)NN=Cc3ccc(OC)c(O)c3)c2NC(C)=O)cc1
viability (SRB; 100 µM, 48 h): 22.4%

CCOC(=O)c1ccc(-n2c(N)c(C#N)c(CC#N)c(C#N)c2=O)cc1
viability (MTT; 100 µM, 24 h): 24.5%

COc1ccc(NC(=O)c2c(Nc3ccccc3)sc(C#N)c2NC(=O)CNc2ccc(Cl)cc2)cc1
viability (SRB; 10 µM, 48 h): 33.2%

Cc1ccc2nc(-c3ccccc3O)[nH]c2c1
IC50 (MTT; 48 h): 26.1 µM

CCOC(=O)c1ccc(N2C(N)=C(C#N)C3(C(=O)Nc4ccccc43)C(C#N)=C2O)cc1 (stereo not shown)
viability (MTT; 6.25 µM, 24 h): 61.3%

COc1ccc(C=NNC(=O)c2sc(Nc3ccccc3)c(C(=O)Nc3ccc(OC)cc3)c2NC(C)=O)cc1
viability (SRB; 10 nM, 48 h): 89.3%

CC(C)(CO)Cn1nc(-c2ccc3nc(OC4CC4)ccc3c2)c2c(N)ncnc21
GI50: > 10 µM

COc1ccc(NC(=O)c2c(Nc3ccccc3)sc(C#N)c2NC(=O)CNc2ccccc2Cl)cc1
viability (SRB; 10 nM, 48 h): 88.3%

COc1ccc(-c2nc3ccc(C)cc3[nH]2)cc1OC
IC50 (MTT; 48 h): 43.6 µM

Cc1ccc(-c2cc(-c3ccc4oc(=O)cc(C)c4c3O)nc(N)n2)cc1
inhibition (MTT; 8 µg/mL, 72 h): 0%

CCOC(=O)c1ccc(-n2c(C)cc(/C=C/c3ccc(OCC)cc3)c(C#N)c2=O)cc1
viability (MTT; 25 µM, 24 h): 72%

CCn1cc(-c2nc(C)no2)c(=O)c2cc(F)c(N3CCC(Cc4ccccc4)CC3)cc21
EC50 (ATP luminescence; 48 h): > 40 µM

CCOC(=O)c1ccc(-n2c(C)cc(/C=C/c3ccc(OC)cc3)c(C#N)c2=O)cc1
viability (MTT; 1.56 µM, 24 h): 100%

CNC(=O)c1cc(Oc2ccc(NC(=O)Nc3ccc(Cl)c(C(F)(F)F)c3)cc2)ccn1
viability (SRB; 100 µM, 48 h): 40.3%

Cc1cc(=O)oc2ccc(-c3cc(-c4ccc(Cl)cc4)nc(N)n3)c(O)c12
inhibition (MTT; 128 µg/mL, 72 h): 87%

COc1ccc(NC(=O)c2c(Nc3ccccc3)sc(C(=O)NN=Cc3ccc(C)cc3)c2NC(C)=O)cc1
viability (SRB; 100 µM, 48 h): 57.3%

O=C(CN1C(=O)/C(=C/c2cccc(Br)c2)SC1=S)Nc1ccccc1
inhibition (MTT; 10 µM): 12.7%

Cc1ccc2nc(-c3c4ccccc4cc4ccccc34)[nH]c2c1
IC50 (MTT; 48 h): 21.4 µM

CCOC(=O)c1ccc(-n2c(-c3ccc(C)cc3)cc(-c3ccc(O)cc3)c(C#N)c2=O)cc1
viability (MTT; 25 µM, 24 h): 33.1%

CC(=O)Oc1ccc(/C=N/NC(=O)c2ccc(Nc3cc(C)nc4c(O)cccc34)cc2)cc1
inhibition (MTT; 20 µM): 56.7%

COc1ccc(NC(=O)c2c(Nc3ccccc3)sc(C#N)c2NC(=O)CNc2ccc(C)cc2)cc1
viability (SRB; 100 µM, 48 h): 62.3%
